Hits are enriched below; roughly 2.8% of the tested compounds scored in any of these assays.
PGE2 EP2 inh – inhibitors of human EP2 prostaglandin E2 receptor. inhibition, % at 25 µM. P43116. 260,000 compounds, 0.52% hits. C6 glioma cells expressing human EP2, cAMP TR-FRET; cells stimulated with saturating PGE2;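 active = percent inhibition above 40 after rounding to a whole number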;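 also: rat C6 glioma host cells with rolipram phosphodiesterase inhibitor present; the protocol text gives 20 µM as final concentration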
Target sequence (P43116 whole entry, looked up): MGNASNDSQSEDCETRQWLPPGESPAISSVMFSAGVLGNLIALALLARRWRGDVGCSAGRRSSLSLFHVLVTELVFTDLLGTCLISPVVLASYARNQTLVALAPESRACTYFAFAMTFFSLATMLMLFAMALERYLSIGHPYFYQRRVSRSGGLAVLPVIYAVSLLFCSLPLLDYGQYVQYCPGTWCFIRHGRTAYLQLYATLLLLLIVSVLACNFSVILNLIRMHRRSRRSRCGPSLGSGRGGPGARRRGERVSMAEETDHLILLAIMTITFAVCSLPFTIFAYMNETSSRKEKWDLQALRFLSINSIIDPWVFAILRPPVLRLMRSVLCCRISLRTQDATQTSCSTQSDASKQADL
NPY-Y2 PAM-ag – potentiators or agonists of human neuropeptide Y receptor Y2; cells expressing NPY-Y2, potentiator/agonist read-out; 220,000 compounds, 0.45% hits; P49146; activation, % at 3.6 µM; in the data active = activation above about 27%;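 also: cells stimulated with NPY near EC25 plus isoproterenol at EC100; 0% = vehicle plus submaximal agonist and 100% = vehicle plus saturating agonist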
Target sequence (P49146 whole entry, looked up): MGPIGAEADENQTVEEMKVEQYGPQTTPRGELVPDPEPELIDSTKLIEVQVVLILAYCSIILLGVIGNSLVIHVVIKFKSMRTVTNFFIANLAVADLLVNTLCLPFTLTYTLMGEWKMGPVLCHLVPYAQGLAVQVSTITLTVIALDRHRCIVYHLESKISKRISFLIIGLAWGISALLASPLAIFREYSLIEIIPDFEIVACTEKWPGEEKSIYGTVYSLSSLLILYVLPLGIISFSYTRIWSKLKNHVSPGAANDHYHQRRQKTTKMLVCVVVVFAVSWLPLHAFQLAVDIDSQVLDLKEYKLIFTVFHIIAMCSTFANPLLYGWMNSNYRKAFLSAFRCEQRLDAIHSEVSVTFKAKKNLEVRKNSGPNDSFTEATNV
NPY1 pot ag – potentiators or agonists of human neuropeptide Y receptor Y1; activation, % at 3.6 µM; AID 1304; NPY-Y1 expressing cells, potentiator/agonist activation; P25929; 220,000 compounds, 0.37% hits; in the data active = activation above about 33%, passing the limit was not always enough;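 also: cells stimulated with NPY at EC10 then isoproterenol at EC100; 0% = low agonist plus stimulus and 100% = saturating agonist plus stimulus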
NPY Y1 blocker – blocks the human neuropeptide Y Y1 receptor; HEK293-CNG Y1 cells, membrane potential fluorescence; NPY at EC95, then isoproterenol; inhibition, % at 3.6 µM; AID 1040; 200,000 compounds, 1% hits; P25929;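 active = inhibition above the campaign mean inhibition of all tested compounds plus 3 SD, cut at about 20% in these data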;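 also: 0% = DMSO wells given NPY plus isoproterenol and 100% = isoproterenol alone without NPY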
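Material: HEK293 cells co-expressing NPY Y1 receptor and cyclic-nucleotide gated channel. Timing: compound incubation 1 h at room temperature, readout 45 min post-stimulation. Signal: fluorescence, membrane potential probe.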
EP2 modulator – EP2 receptor (human) modulation. EP2-expressing cells, cAMP HTRF FRET, PGE2 co-stimulation. induction, % at 25 µM. 260,000 compounds, 0.83% hits. AID 940;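 active = compounds whose cAMP rise, as percent of the full-agonist control response, exceeds 60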;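 also: rat C6 glioma line stably carrying human EP2 under a CMV promoter; the protocol text gives 20 µM as final concentration; 100% = response of wells given 1 µM PGE2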
NPY Y2 blocker – NPY-Y2 (human) receptor antagonism. NPY-Y2 expressing cells, antagonist mode. 140,000 compounds, 0.99% hits. inhibition, % at 2.7 µM. P49146; in the data active = inhibition above about 17%;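 also: 0% = vehicle with agonist challenge and 100% = reference antagonist with challenge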
NPY1 antag ctr – counter-screen for NPY-Y2 antagonists: human NPY-Y1 antagonism; 710 compounds, 19% hits; cell-based NPY-Y1 antagonism counterscreen; shares compounds with NPY Y2 blocker; inhibition, % at 3.6 µM; in the data active = inhibition above about 20%;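 also: cells challenged with NPY then isoproterenol with cAMP sensed through a CNG channel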
NPY2 antag conf – human NPY-Y2 antagonism, confirmation; shares compounds with NPY Y2 blocker; HEK293 NPY-Y2 CNG channel, membrane potential fluorescence; inhibition, % at 2.8 µM; 710 compounds, 32% hits; AID 1257;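 active = mean inhibition of triplicate wells above the hit cutoff set in the primary screen, cut at about 17% in these data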;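 also: 0% = DMSO with NPY challenge and 100% = BIIE0246 high control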
An asterisk follows results filed as active; . = not tested or not shown; ! = not active in a repeat.

SMILES | PGE2 EP2 inh | NPY-Y2 PAM-ag | NPY1 pot ag | NPY Y1 blocker | EP2 modulator | NPY Y2 blocker | NPY1 antag ctr | NPY2 antag conf
CCCCOc1ccc(C2=NNC(=O)CC2)cc1 | 12 | -10 | -40 | 9 | 27 | 22* | 19 | 39*
Cc1nc(-c2ccccc2)sc1C(=O)CSc1ccc(Cl)cc1 | 11 | -3 | -12 | 17 | 1 | 20* | 14 | 25*
CCOC(=O)c1cc(-c2ccccc2)nc2ccc(C)cc12 | 4 | -12 | -30 | . | 66* | . | . | .
COC(=O)c1ccc(OC)c(CSc2nnc(COc3ccccc3)o2)c1 | 5 | -4 | -34 | 13 | -19 | 18* | 7 | 11
CC(/C=C\c1ccccc1)=C/C(=O)O | 2 | -34 | -40 | . | -8 | . | . | .
COc1cc2c(cc1OC)C(c1ccccc1F)N(Cc1ccncc1C)CC2 (centres undefined) | 10 | . | . | . | 23 | . | . | .
N=c1n(CCN2CCOCC2)c2ccccc2n1CC(O)COc1ccccc1 (centres undefined) | 6 | -6 | -15 | 8 | 12 | 12 | . | .
CC(C)c1ccc(-c2nnn(Cc3nc4ccccc4s3)n2)cc1 | 4 | -24 | -60 | 16 | -13 | 23* | 16 | 23*
Clc1ccccc1CSc1nnc(/C=C/c2ccccc2)o1 | . | -10 | -19 | 11 | 23 | 20* | 20 | 21*
COc1ccc(NC(=O)c2ccc(OC(F)F)cc2)cc1Cl | 0 | -4 | -14 | 6 | -69 | 3 | . | .
COc1cccc(-c2nnc3sc(-c4ccc(C)cc4)nn23)c1 | . | 0 | 9 | 1 | 20 | 26* | 15 | 8
Cc1ccc2cc(CN(CCN3CCCC3)C(=O)Nc3ccccc3)c(=O)[nH]c2c1C | 1 | -31 | -32 | 15 | -11 | 6 | . | .
COc1ccc(CNC(=O)C(CCSC)NC(=O)c2ccco2)cc1 (centres undefined) | 7 | -4 | 2 | 3 | 21 | 2 | . | .
CCn1c(SCC(=O)Nc2cccc(C)c2C)nc2c1c(=O)n(C)c(=O)n2C | 21 | . | . | . | 2 | . | . | .
COc1ccc2c(c1)/C(=N/OC(=O)c1cccs1)CCC2 | 3 | -7 | -15 | 11 | 18 | . | . | .
Fc1ccc(-c2ccc(CN(CCN3CCOCC3)Cc3cccnc3)cc2)cc1 | 5 | . | . | . | -73 | . | . | .
CC1CCCC(C)N1C(=O)CSc1nnc2n(Cc3ccccc3)c3ccccc3n12 (centres undefined) | 15 | . | . | . | 2 | . | . | .
N#CC(c1ccc(F)cc1)c1ccc(C(=O)c2ccccc2)cc1 (centres undefined) | 9 | -5 | -27 | 2 | 2 | 5 | . | .
CCN(CC)C(=O)[C@H]1C[C@@H](c2cccs2)NS(=O)(=O)N1C | . | . | . | . | -16 | . | . | .
COCCN(C(=O)Cn1nnc2ccccc21)C(C(=O)NC1CCCCC1)c1ccc(OC)cc1OC (centres undefined) | 9 | -53 | -95 | 20 | 38 | 19* | 18 | 17
CCC(C(=O)NC1CCCC1)N(Cc1ccccc1)C(=O)c1snc(C(N)=O)c1N (centres undefined) | 8 | . | . | . | -13 | . | . | .
Cc1ccc(N=Nc2c(O)c3ccccc3[nH]c2=O)c(S(=O)(=O)N(C)C)c1 | 48*! | 5 | -6 | . | -17 | . | . | .
Cc1nc2c(C)cccc2cc1C(=O)NCc1nc(-c2ccccc2Cl)no1 | 21 | . | . | . | -85 | . | . | .
Cc1ccc(-c2nnc(/C=C/c3ccccc3)o2)cc1 | 4 | -9 | -10 | 6 | 9 | 20* | 7 | 10
O=C(CCc1nc(-c2ccccc2)c(-c2ccccc2)o1)OCc1ccc(Br)cc1 | 6 | -16 | -8 | 5 | 48 | 18* | 12 | 20*
SMILES | PGE2 EP2 inh | NPY-Y2 PAM-ag | NPY1 pot ag | NPY Y1 blocker | EP2 modulator | NPY Y2 blocker | NPY1 antag ctr | NPY2 antag conf
OCC1(CCCc2ccccc2)CCN(Cc2cc(F)ccc2F)CC1 | 9 | -15 | 4 | 10 | -39 | . | . | .
Cc1cnc(C(=O)N2CCc3c([nH]c4ccccc34)C2c2ccc(F)cc2)cn1 (centres undefined) | 1 | -5 | 15 | 1 | 26 | . | . | .
O=C(Cc1ccc2c(c1)CCCC2)Nc1ccc2ccccc2c1 | 3 | -14 | -11 | 18 | -16 | 18* | 11 | 13
COCCOC(=O)c1[nH]c2c(c1C)C(=O)CC(c1ccco1)C2 (centres undefined) | 5 | 9 | 3 | 9 | 4 | 32* | -3 | 5
Cn1c(SCC(=O)NCc2ccccc2)nnc1-c1ccncc1 | 8 | . | . | . | -1 | . | . | .
FC(F)(F)c1nc(-c2cccs2)ncc1-c1nnnn1-c1ccc(Cl)cc1 | 9 | 6 | -32 | 14 | -28 | 25* | 26* | 17
Cc1cc(N2CCN(c3ccccc3)CC2)n2c(n1)nc1ccccc12 | 7 | -28 | -40 | 12 | 26 | 22* | 3 | 5
CCc1cc2cc3c(cc2n2c(=O)n(CC(=O)N(C)C)nc12)OCO3 | . | . | . | . | -3 | . | . | .
c1ccc(CN2COc3c(ccc4c5c(ccc34)CN(Cc3ccccc3)CO5)C2)cc1 | 42* | . | . | . | 13 | . | . | .
CC(C)(C)c1nn(-c2ccc(F)cc2)c2[nH]c(=O)c(CNC3CC3)cc12 | 10 | . | . | . | 3 | . | . | .
CCOC(=O)c1c(C)oc2ccc(NS(=O)(=O)c3ccc4c5c(cccc35)C(=O)N4)cc12 | 3 | -14 | -45 | 10 | -20 | 27* | 5 | 14
O=C1c2ccccc2NC(c2c(Cl)cccc2Cl)N1Cc1ccccc1 (centres undefined) | 4 | -7 | -3 | 11 | 26 | 10 | . | .
O=C(Nc1cccn(Cc2c(Cl)cccc2Cl)c1=O)c1c(Cl)cccc1Cl | 10 | 11 | 4 | 9 | 30 | 20* | 12 | 9
CC(C)OC(=O)CNc1n[nH]c(=S)[nH]c1=O | 101* | -3 | -6 | 3 | -30 | . | . | .
OCCC1CN(Cc2ccccn2)CCN1C1CCCC1 (centres undefined) | 4 | -17 | 14 | -3 | 18 | . | . | .
CC(C)n1c(C(=O)OCC(=O)NCc2ccc3c(c2)OCO3)cc2sccc21 | 14 | -3 | -28 | 6 | -8 | 22* | 8 | 8
CCN(CC)C(C(=O)Nc1ccc(C(C)C)cc1)c1ccc2c(c1)OCO2 (centres undefined) | 10 | -14 | -6 | 16 | 18 | 18* | 7 | 14
Clc1ccc(CSc2nnc(-c3ccc4c(c3)OCO4)o2)cc1 | 13 | 3 | -21 | 9 | -22 | 22* | 27* | 30*
CCOc1nc(SCCOc2ccc(Cl)cc2Cl)nc(N(C)C)n1 | 6 | -16 | -39 | 10 | 49 | 20* | 20 | 44*
Clc1ccc(CSc2nnc(/C=C/c3ccccc3)o2)cc1 | 12 | -9 | -19 | 1 | 1 | 18* | 24* | 21*

Compound activity: PubChem BioAssay, several laboratories
